Screening data deposited in PubChem by several laboratories.
An excerpt weighted towards active compounds, which were near 2.7% of everything screened.
Mdm2 ligase inh: inhibitors of human Mdm2 E3 ubiquitin ligase; Q00987; cell-based MDM2 ubiquitination luciferase reporter, 2 h; 0 = plate control, 100 = twice control, blank-subtracted; signal enhancement, % at 5 µM; 210,000 compounds, 0.11% hits; AID 1230;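 active = signal enhancement of 30% or more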;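 note: luminescence tracks abundance of the self-degrading MDM2-luciferase fusion protein; higher signal means inhibition of MDM2 E3 ligase activity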
Target sequence (Q00987 whole entry, looked up, the tested form may be a part): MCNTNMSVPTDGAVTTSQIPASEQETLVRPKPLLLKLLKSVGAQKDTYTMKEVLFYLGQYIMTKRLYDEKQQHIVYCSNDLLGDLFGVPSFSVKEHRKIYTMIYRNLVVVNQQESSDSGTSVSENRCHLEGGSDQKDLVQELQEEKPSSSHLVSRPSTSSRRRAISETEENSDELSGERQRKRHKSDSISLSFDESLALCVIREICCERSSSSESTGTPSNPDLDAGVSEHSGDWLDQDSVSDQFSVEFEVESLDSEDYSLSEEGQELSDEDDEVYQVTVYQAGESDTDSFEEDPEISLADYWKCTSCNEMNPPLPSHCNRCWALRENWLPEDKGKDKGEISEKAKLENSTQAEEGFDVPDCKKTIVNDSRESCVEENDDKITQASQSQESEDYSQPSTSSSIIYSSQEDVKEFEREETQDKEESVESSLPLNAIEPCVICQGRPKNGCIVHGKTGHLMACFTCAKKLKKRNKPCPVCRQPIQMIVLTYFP
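Test system: mammalian cells stably expressing self-ubiquitinating, self-degrading MDM2 E3–luciferase fusion; Amount: 2000 cells in each well; Medium: DMEM; Schedule: 4 h settle plus 2 h compound, 37 °C; Technique: SteadyLite luciferase luminescence after 15 min room-temperature reagent incubation; Benchmarks: plate control and blank wells.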
Hck Nef HTS: inhibitors of human Hck kinase activated by Nef. P08631. Recombinant Hck-YEEI plus Nef, Z-Lyte FRET kinase assay. inhibition, % at 20 µM. 220,000 compounds, 0.68% hits. AID 463187;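 active = Hck-Nef kinase inhibition above about 50%, limit read from the data; inactive = inhibition below that limit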
Tb hexokinase: T. brucei hexokinase 1 inhibition; recombinant TbHK1, G6PDH-coupled NADH A340; inhibition, % at 10 µM; 220,000 compounds, 0.11% hits; AID 1430;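 active = inhibition of 50% or more in the single-dose primary screen; inactive = inhibition below 50%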
Wee1 degr inh: inhibitors of human Wee1 degradation | HeLa Luc-Wee1K328M stability, luciferase luminescence; 100% = proteasome inhibitor MG132 effect | reporter increase, % at 5 µM | 220,000 compounds, 1.2% hits;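 active = activation above the mean of all tested compounds plus 3 SD, set per screening run, cut at about 8.8% in these data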;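 note: cells exposed to compound for 20 h before luminescence read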
14-3-3 Bad inh: disrupts binding of bovine 14-3-3 zeta to phospho-Bad peptide. P63103. TR-FRET 14-3-3zeta/Dy647-pBad peptide displacement, 1 h. inhibition, % at 21.7 µM. 220,000 compounds, 0.71% hits;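 active = inhibition above about 70%, limit read from the data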
Hck Nef conf: Hck-Nef kinase inhibition, confirmation; shares compounds with Hck Nef HTS; Recombinant Hck-YEEI:Nef, Z-Lyte FRET kinase assay; calls only at 10 µM; 1,300 compounds, 28% hits; AID 463188;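 active = average inhibition of at least 50%, with Z-scores no higher than 3 in both the phospho-tyrosine peptide and fluorescence counterscreens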
A number is an active result.

`CCN(CC)C(=O)C1CCCN(Cc2ccccc2F)C1` (stereo not given) gave Mdm2 ligase inh inactive, Hck Nef HTS inactive, Tb hexokinase inactive, Wee1 degr inh inactive and 14-3-3 Bad inh inactive.
Cn1c(=O)cc(OCCCC(=O)NCc2ccccn2)c2ccccc21 was read as Mdm2 ligase inh inactive, Hck Nef HTS inactive, Tb hexokinase inactive, Wee1 degr inh inactive and 14-3-3 Bad inh inactive.
Screening CCOC(=O)/C(C#N)=C1/SC(CCO)C(=O)N1c1ccccc1 (stereo not given) returned Mdm2 ligase inh inactive, Hck Nef HTS 54, Tb hexokinase inactive, Wee1 degr inh inactive, 14-3-3 Bad inh inactive and Hck Nef conf inactive.
For Cc1ccc(NC(=O)CSc2nc3ccccc3c3nc(CCn4cncc4C)nn23)c(C)c1 the results were Mdm2 ligase inh inactive, Hck Nef HTS 72, Tb hexokinase inactive, Wee1 degr inh inactive, 14-3-3 Bad inh inactive and Hck Nef conf inactive.
Screening Cc1ccc(NC(=O)Cn2cccc2)cc1 returned Mdm2 ligase inh inactive, Hck Nef HTS inactive, Tb hexokinase inactive, Wee1 degr inh inactive and 14-3-3 Bad inh inactive.
`Cn1cccc1C(C(=O)NC1CCCCC1)N(C(=O)Cc1cccs1)c1ccc2c(c1)OCO2` (stereo not given) gave Mdm2 ligase inh inactive, Hck Nef HTS inactive, Tb hexokinase inactive, Wee1 degr inh inactive and 14-3-3 Bad inh inactive.
`O=C(c1cnn(C(=O)COc2ccccc2F)c1)c1cc(F)ccc1O` gave Mdm2 ligase inh inactive, Hck Nef HTS 75.3, Tb hexokinase inactive, Wee1 degr inh inactive, 14-3-3 Bad inh inactive and Hck Nef conf active.
For CCn1nc(C)cc1C(=O)Sc1ccc(C)cc1 the results were Mdm2 ligase inh inactive, Hck Nef HTS inactive, Tb hexokinase inactive, Wee1 degr inh inactive and 14-3-3 Bad inh inactive.
`N#Cc1c(-c2ccco2)nc(SCC(=O)Nc2cccc(Cl)c2)[nH]c1=O` gave Mdm2 ligase inh inactive, Hck Nef HTS 56, Tb hexokinase inactive, Wee1 degr inh inactive, 14-3-3 Bad inh inactive and Hck Nef conf active.
CC(=O)Nc1ccc(N2C(=O)c3ccc(C(=O)Nc4nnc(SCc5ccc(F)cc5)s4)cc3C2=O)cc1 was read as Mdm2 ligase inh inactive, Hck Nef HTS 86, Tb hexokinase inactive, Wee1 degr inh inactive, 14-3-3 Bad inh inactive and Hck Nef conf inactive.
Cc1cc(/C=C2\NC(=O)NC2=O)c(C)n1-c1cccnc1 was read as Mdm2 ligase inh inactive, Hck Nef HTS 52, Tb hexokinase inactive, Wee1 degr inh inactive, 14-3-3 Bad inh inactive and Hck Nef conf inactive.
`Cc1ccc(CN2CCN(CC(=O)N/N=C/c3ccccc3F)CC2)cc1` gave Mdm2 ligase inh inactive, Hck Nef HTS inactive, Tb hexokinase inactive, Wee1 degr inh inactive and 14-3-3 Bad inh inactive.
For CC(=O)NC(=S)Nc1ccccc1N1CCN(C(=O)c2ccccc2)CC1 the results were Mdm2 ligase inh inactive, Hck Nef HTS inactive, Tb hexokinase inactive, Wee1 degr inh inactive and 14-3-3 Bad inh inactive.
CCOC(=O)/C(C#N)=C1/SC(CC)C(=O)N1c1ccc(Br)cc1 (stereo not given) was read as Mdm2 ligase inh inactive, Hck Nef HTS inactive, Tb hexokinase inactive, Wee1 degr inh inactive and 14-3-3 Bad inh inactive.
For COc1cc2cc(CN(C(=O)NC3CCCCC3)C3CCCC3)c(=O)[nH]c2cc1OC the results were Mdm2 ligase inh inactive, Hck Nef HTS inactive, Tb hexokinase inactive and Wee1 degr inh 8.8.
For O=C(Nc1nc2ccsc2c(=O)s1)c1ccco1 the results were Mdm2 ligase inh inactive, Hck Nef HTS 64.7, Tb hexokinase inactive, Wee1 degr inh inactive, 14-3-3 Bad inh inactive and Hck Nef conf inactive.
Screening Cc1ccc(-c2nc3ccccc3[nH]2)cc1NC(=O)c1sc2cc(Cl)ccc2c1Cl returned Mdm2 ligase inh inactive, Hck Nef HTS 73, Tb hexokinase inactive, Wee1 degr inh inactive, 14-3-3 Bad inh inactive and Hck Nef conf inactive.
Screening Cc1cc(NC(=O)CC(CN(C)S(=O)(=O)c2ccccc2)c2ccccc2)no1 (stereo not given) returned Mdm2 ligase inh inactive, Hck Nef HTS inactive, Tb hexokinase inactive, Wee1 degr inh inactive and 14-3-3 Bad inh inactive.
For CCC(C)(C)C(=O)Nc1cccc(Cl)c1C the results were Mdm2 ligase inh inactive, Hck Nef HTS inactive, Tb hexokinase inactive, Wee1 degr inh inactive and 14-3-3 Bad inh inactive.
Screening O=C(CNc1cc(S(=O)(=O)N2CCCC2)ccc1OCC(F)(F)F)Nc1cccc(C(F)(F)F)c1 returned Mdm2 ligase inh inactive, Hck Nef HTS inactive, Tb hexokinase inactive, Wee1 degr inh inactive and 14-3-3 Bad inh inactive.
